In ChEMBL document CHEMBL4261658, “4-Hydroxy-3-nitro-5-ureido-benzenesulfonamides Selectively Target the Tumor-Associated Carbonic Anhydrase Isoforms IX and XII Showing Hypoxia-Enhanced Antiproliferative Profiles” (J Med Chem, 2018):
pIC50, pKi: −log10 of the molar value.

Columns and labels:
Carbonic anhydrase 12 = Carbonic anhydrase 12 (Homo sapiens, UniProt O43570)
HT-29 [1] = test: Cytotoxicity against human HT-29 cells assessed as reduction in cell viability after 48 hrs under normoxic conditions by MTT assay; assay type: functional, cell-based; conditions: for pIC50: HT-29, 48 h
Summary of the method: (§1)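 Cells cultured in high-glucose DMEM with 20% FBS at 37 °C and 5% CO2, seeded at 1x10^4/well, then dosed 24 h later (0–200 μM) for 48 h. Hypoxia: 1% O2, 5% CO2, balance N2 in a hypoxic workstation; normoxia: 20% O2 in air, 5% CO2. MTT (1 mg/ml) for 30 min at 37 °C, formazan dissolved in DMSO, A550. Untreated control set to 100%; quadruplicates, ≥3 cell batches, mean ± S.E.M.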

MDA-MB-231 [2] = test: Cytotoxicity against human MDA-MB-231 cells assessed as cell viability at 200 uM after 48 hrs under normoxic conditions by MTT assay (reference value: 100%); assay type: functional; conditions: MDA-MB-231, 48 h, read-out: Activity
Summary of the method: as §1

HT-29 [3] = test: Cytotoxicity against human HT-29 cells assessed as cell viability at 30 uM after 48 hrs under normoxic conditions by MTT assay (reference value: 100%); assay type: functional; conditions: Homo sapiens, HT-29, 48 h; read-out: Activity
Summary of the method: as §1

HT-29 [4] = test: Cytotoxicity against human HT-29 cells assessed as cell viability at 30 uM after 48 hrs under hypoxic conditions by MTT assay (reference value: 100%); assay type: functional; conditions: Homo sapiens, HT-29, 48 h; read-out: Activity
Summary of the method: as §1

PC-3 [5] = test: Cytotoxicity against human PC3 cells assessed as reduction in cell viability after 48 hrs under hypoxic conditions by MTT assay; assay type: functional, cell-based; conditions: for pIC50: PC-3, 48 h
Summary of the method: as §1

HT-29 [6] = test: Cytotoxicity against human HT-29 cells assessed as reduction in cell viability after 48 hrs under hypoxic conditions by MTT assay; assay type: functional, cell-based; conditions: for pIC50: HT-29, 48 h
Summary of the method: as §1

MDA-MB-231 [7] = test: Cytotoxicity against human MDA-MB-231 cells assessed as cell viability at 200 uM after 48 hrs under hypoxic conditions by MTT assay (reference value: 100%); assay type: functional; conditions: MDA-MB-231, 48 h, read-out: Activity
Summary of the method: as §1

Homo sapiens = species: Homo sapiens; test: Selectivity ratio of Ki for carbonic anhydrase 2 (unknown origin) to Ki for carbonic anhydrase 9 (unknown origin)
MDA-MB-231 [8] = test: Cytotoxicity against human MDA-MB-231 cells assessed as cell viability at 30 uM after 48 hrs under normoxic conditions by MTT assay (reference value: 100%); assay type: functional; conditions: MDA-MB-231, 48 h, read-out: Activity
Summary of the method: as §1

PC-3 [9] = test: Cytotoxicity against human PC3 cells assessed as cell viability at 200 uM after 48 hrs under normoxic conditions by MTT assay (reference value: 100%); assay type: functional; conditions: PC-3, 48 h, read-out: Activity
Summary of the method: as §1

Carbonic anhydrase 9 = Carbonic anhydrase 9 (Homo sapiens, UniProt Q16790); test: Inhibition of carbonic anhydrase 9 (unknown origin) preincubated for 15 mins by stopped flow CO2 hydration assay
MDA-MB-231 [10] = test: Cytotoxicity against human MDA-MB-231 cells assessed as cell viability at 100 uM after 48 hrs under normoxic conditions by MTT assay (reference value: 100%); assay type: functional; conditions: MDA-MB-231, 48 h, read-out: Activity
Summary of the method: as §1

PC-3 [11] = test: Cytotoxicity against human PC3 cells assessed as cell viability at 30 uM after 48 hrs under normoxic conditions by MTT assay (reference value: 100%); assay type: functional; conditions: PC-3, 48 h, read-out: Activity
Summary of the method: as §1

MDA-MB-231 [12] = test: Cytotoxicity against human MDA-MB-231 cells assessed as cell viability at 100 uM after 48 hrs under hypoxic conditions by MTT assay (reference value: 100%); assay type: functional; conditions: MDA-MB-231, 48 h, read-out: Activity
Summary of the method: as §1

HT-29 [13] = test: Cytotoxicity against human HT-29 cells assessed as cell viability at 100 uM after 48 hrs under normoxic conditions by MTT assay (reference value: 100%); assay type: functional; conditions: Homo sapiens, HT-29, 48 h; read-out: Activity
Summary of the method: as §1

PC-3 [14] = test: Cytotoxicity against human PC3 cells assessed as reduction in cell viability after 48 hrs under normoxic conditions by MTT assay; assay type: functional, cell-based; conditions: for pIC50: PC-3, 48 h
Summary of the method: as §1

HT-29 [15] = test: Cytotoxicity against human HT-29 cells assessed as cell viability at 200 uM after 48 hrs under normoxic conditions by MTT assay (reference value: 100%); assay type: functional; conditions: Homo sapiens, HT-29, 48 h; read-out: Activity
Summary of the method: as §1

PC-3 [16] = test: Cytotoxicity against human PC3 cells assessed as cell viability at 200 uM after 48 hrs under hypoxic conditions by MTT assay (reference value: 100%); assay type: functional; conditions: PC-3, 48 h, read-out: Activity
Summary of the method: as §1

HT-29 [17] = test: Cytotoxicity against human HT-29 cells assessed as cell viability at 200 uM after 48 hrs under hypoxic conditions by MTT assay (reference value: 100%); assay type: functional; conditions: Homo sapiens, HT-29, 48 h; read-out: Activity
Summary of the method: as §1

PC-3 [18] = test: Cytotoxicity against human PC3 cells assessed as cell viability at 30 uM after 48 hrs under hypoxic conditions by MTT assay (reference value: 100%); assay type: functional; conditions: PC-3, 48 h, read-out: Activity
Summary of the method: as §1

PC-3 [19] = test: Cytotoxicity against human PC3 cells assessed as cell viability at 100 uM after 48 hrs under normoxic conditions by MTT assay (reference value: 100%); assay type: functional; conditions: PC-3, 48 h, read-out: Activity
Summary of the method: as §1

MDA-MB-231 [20] = test: Cytotoxicity against human MDA-MB-231 cells assessed as cell viability at 30 uM after 48 hrs under hypoxic conditions by MTT assay (reference value: 100%); assay type: functional; conditions: MDA-MB-231, 48 h, read-out: Activity
Summary of the method: as §1

PC-3 [21] = test: Cytotoxicity against human PC3 cells assessed as cell viability at 100 uM after 48 hrs under hypoxic conditions by MTT assay (reference value: 100%); assay type: functional; conditions: PC-3, 48 h, read-out: Activity
Summary of the method: as §1

MDA-MB-231 [22] = test: Cytotoxicity against human MDA-MB-231 cells assessed as reduction in cell viability after 48 hrs under hypoxic conditions by MTT assay; assay type: functional, cell-based; conditions: for pIC50: MDA-MB-231, 48 h
Summary of the method: as §1

MDA-MB-231 [23] = test: Cytotoxicity against human MDA-MB-231 cells assessed as reduction in cell viability after 48 hrs under normoxic conditions by MTT assay; assay type: functional, cell-based; conditions: for pIC50: MDA-MB-231, 48 h
Summary of the method: as §1

HT-29 [24] = test: Cytotoxicity against human HT-29 cells assessed as cell viability at 100 uM after 48 hrs under hypoxic conditions by MTT assay (reference value: 100%); assay type: functional; conditions: Homo sapiens, HT-29, 48 h; read-out: Activity
Summary of the method: as §1

Carbonic anhydrase 1 = Carbonic anhydrase 1 (Homo sapiens, UniProt P00915); test: Inhibition of recombinant human cytosolic carbonic anhydrase 1 preincubated for 15 mins by stopped flow CO2 hydration assay
Chain of Carbonic anhydrase 1 (P00915 whole entry): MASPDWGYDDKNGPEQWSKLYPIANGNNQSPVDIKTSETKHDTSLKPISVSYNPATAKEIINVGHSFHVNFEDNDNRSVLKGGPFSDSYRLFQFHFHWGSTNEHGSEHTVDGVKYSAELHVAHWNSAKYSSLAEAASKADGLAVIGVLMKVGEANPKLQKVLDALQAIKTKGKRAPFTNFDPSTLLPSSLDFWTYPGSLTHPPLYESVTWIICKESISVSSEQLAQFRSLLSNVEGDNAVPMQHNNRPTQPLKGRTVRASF

Chain of Carbonic anhydrase 12 (O43570 whole entry): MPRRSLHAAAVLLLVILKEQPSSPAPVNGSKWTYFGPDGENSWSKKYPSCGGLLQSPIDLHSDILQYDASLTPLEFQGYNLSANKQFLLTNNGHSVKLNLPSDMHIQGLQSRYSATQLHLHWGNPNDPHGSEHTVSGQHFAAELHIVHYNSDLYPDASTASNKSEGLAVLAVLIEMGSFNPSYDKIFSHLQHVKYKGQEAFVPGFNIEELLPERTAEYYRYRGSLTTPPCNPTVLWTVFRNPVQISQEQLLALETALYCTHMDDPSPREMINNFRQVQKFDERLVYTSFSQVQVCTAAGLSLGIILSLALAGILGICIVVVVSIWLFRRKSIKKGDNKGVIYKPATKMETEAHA

SMILES	pKi (Carbonic anhydrase 12)	Activity (HT-29 [1])	pIC50 (HT-29 [1])	viability at 200 µM (MDA-MB-231 [2])	viability at 30 µM (HT-29 [3])	viability at 30 µM (HT-29 [4])	Activity (PC-3 [5])	pIC50 (PC-3 [5])	Activity (HT-29 [6])	pIC50 (HT-29 [6])	viability at 200 µM (MDA-MB-231 [7])	viability at 30 µM (MDA-MB-231 [8])	viability at 200 µM (PC-3 [9])	pKi (Carbonic anhydrase 9)	viability at 100 µM (MDA-MB-231 [10])	viability at 30 µM (PC-3 [11])	viability at 100 µM (MDA-MB-231 [12])	viability at 100 µM (HT-29 [13])	Activity (PC-3 [14])	pIC50 (PC-3 [14])	also measured
NS(=O)(=O)c1cc(NC(=O)NCCc2ccccc2)c(O)c([N+](=O)[O-])c1	6.51	Dose-dependent effect	< 3.70	85.1%	97.6%	76.7%	Dose-dependent effect	< 3.70	Dose-dependent effect	< 3.70	48.2%	108%	63.5%	6.96	107%	115%	79.8%	85.8%	Dose-dependent effect	< 3.70	Ratio Ki (Homo sapiens): 28; viability at 200 µM (HT-29 [15]): 80.7%; viability at 200 µM (PC-3 [16]): 61.9%; viability at 200 µM (HT-29 [17]): 53.8%; viability at 30 µM (PC-3 [18]): 85.2%; viability at 100 µM (PC-3 [19]): 68.5%; viability at 30 µM (MDA-MB-231 [20]): 72%; viability at 100 µM (PC-3 [21]): 62.7%; Activity (MDA-MB-231 [22]): Dose-dependent effect; pIC50 (MDA-MB-231 [22]): 3.71; Activity (MDA-MB-231 [23]): Dose-dependent effect; pIC50 (MDA-MB-231 [23]): < 3.70; viability at 100 µM (HT-29 [24]): 57.3%
NS(=O)(=O)c1cc(NC(=O)Nc2ccccc2)c(O)c([N+](=O)[O-])c1	6.08	–	–	–	–	–	–	–	–	–	–	–	–	6.03	–	–	–	–	–	–	Ratio Ki (Homo sapiens): 3; pKi (Carbonic anhydrase 1): < 4.30
NS(=O)(=O)c1cc(NC(=O)NCc2ccco2)c(O)c([N+](=O)[O-])c1	6.28	–	–	–	–	–	–	–	–	–	–	–	–	6.41	–	–	–	–	–	–	pKi (Carbonic anhydrase 1): < 4.30
Cc1cc(C)[n+](-c2cc(S(N)(=O)=O)cc([N+](=O)[O-])c2O)c(C)c1.[O-][Cl+3]([O-])([O-])[O-]	6.66	Dose-dependent effect	< 3.70	4%	101%	72.2%	Dose-dependent effect	< 3.70	Dose-dependent effect	< 3.70	98.3%	40.7%	50.3%	6.82	2.9%	77.4%	111%	97.2%	Dose-dependent effect	3.85	viability at 200 µM (HT-29 [15]): 89.4%; viability at 200 µM (PC-3 [16]): 88.9%; viability at 200 µM (HT-29 [17]): 59.4%; viability at 30 µM (PC-3 [18]): 97.7%; viability at 100 µM (PC-3 [19]): 58%; viability at 30 µM (MDA-MB-231 [20]): 98.9%; viability at 100 µM (PC-3 [21]): 104%; Activity (MDA-MB-231 [22]): Dose-dependent effect; pIC50 (MDA-MB-231 [22]): < 3.70; Activity (MDA-MB-231 [23]): Dose-dependent effect; pIC50 (MDA-MB-231 [23]): > 4.52; viability at 100 µM (HT-29 [24]): 62.5%
NS(=O)(=O)c1cc(NC(=O)c2ccc(F)cc2)c(OC(=O)c2ccc(F)cc2)c([N+](=O)[O-])c1	6.68	Dose-dependent effect	4.39	85.8%	62.8%	96.6%	Dose-dependent effect	4.25	Dose-dependent effect	4.23	13%	89.5%	10.2%	7.00	89.3%	51.6%	13.3%	5.7%	Dose-dependent effect	4.51	viability at 200 µM (HT-29 [15]): 6.6%; viability at 200 µM (PC-3 [16]): 15.6%; viability at 200 µM (HT-29 [17]): 8.4%; viability at 30 µM (PC-3 [18]): 95.7%; viability at 100 µM (PC-3 [19]): 13.9%; viability at 30 µM (MDA-MB-231 [20]): 92.9%; viability at 100 µM (PC-3 [21]): 29.9%; Activity (MDA-MB-231 [22]): Dose-dependent effect; pIC50 (MDA-MB-231 [22]): 4.28; Activity (MDA-MB-231 [23]): Dose-dependent effect; pIC50 (MDA-MB-231 [23]): < 3.70; viability at 100 µM (HT-29 [24]): 24.2%
CC(=O)OC[C@@H]1O[C@@H](OC(C)=O)[C@@H](NC(=O)Nc2cc(S(N)(=O)=O)cc([N+](=O)[O-])c2O)[C@H](OC(C)=O)[C@H]1OC(C)=O	6.10	Dose-dependent effect	< 3.70	103%	111%	95.6%	Dose-dependent effect	< 3.70	Dose-dependent effect	< 3.70	65.9%	100%	68.3%	6.54	111%	59.6%	90.7%	100%	Dose-dependent effect	< 3.70	viability at 200 µM (HT-29 [15]): 103%; viability at 200 µM (PC-3 [16]): 70.6%; viability at 200 µM (HT-29 [17]): 84.8%; viability at 30 µM (PC-3 [18]): 91.5%; viability at 100 µM (PC-3 [19]): 67.5%; viability at 30 µM (MDA-MB-231 [20]): 99.5%; viability at 100 µM (PC-3 [21]): 85.2%; Activity (MDA-MB-231 [22]): Dose-dependent effect; pIC50 (MDA-MB-231 [22]): < 3.70; Activity (MDA-MB-231 [23]): Dose-dependent effect; pIC50 (MDA-MB-231 [23]): < 3.70; viability at 100 µM (HT-29 [24]): 79.8%
